According to ChEMBL document CHEMBL1125189, “Relaxant activity of 6-cyano-2,2-dimethyl-2H-1-benzopyran-4-carboxamides and -thiocarboxamides and their analogues in guinea pig trachealis” (J Med Chem, 1991):

What was measured:
Cavia porcellus [1] = species on record: Cavia porcellus; test: Inhibition of spontaneous tone in guinea pig tracheal spirals; type: functional, Trachea
How it was run: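 Guinea pig tracheal spiral strips held isometrically in oxygenated Krebs solution. Intrinsic activity is the ratio of maximum relaxation to the isoprenaline maximum, given as an arithmetic mean.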

Cavia porcellus [2] = species on record: Cavia porcellus; test: Evaluated by measuring inhibition of spontaneous tone in guinea pig tracheal spirals; type: functional, Trachea
How it was run: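 Guinea pig tracheal spiral strips held isometrically in oxygenated Krebs solution. […] It is generally a geometric mean of ≥3 determinations, except where IC50 >15 μM. Intrinsic activity is the ratio of maximum relaxation to the isoprenaline maximum, given as an arithmetic mean.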

Cavia porcellus [3] = test: Inhibition of Histamine-induced bronchospasm was measured by measuring % prolongation of collapse time of guinea pig at different intervals of time at a peroral dose of 20 mg/kg (time between dose and challenge 60 min); type: functional; details: route oral
How it was run: (§1)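 Male guinea pigs (400-460 g) were dosed orally with compound or vehicle and placed in a ca. 8-L chamber. At set times after dosing they were challenged for 4 min with aerosol from 5 mM histamine diphosphate, generated over 20 s by ultrasonic nebulizer. Time from aerosol to collapse was recorded. Data are means ± SE.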

Cavia porcellus [4] = species on record: Cavia porcellus; test: Inhibition of Histamine-induced bronchospasm was measured by measuring % prolongation of collapse time of guinea pig; type: functional; how it was run: as §1
Cavia porcellus [5] = test: Inhibition of Histamine-induced bronchospasm was measured by measuring % prolongation of collapse time of guinea pig at different intervals of time at a peroral dose of 20 mg/kg (time between dose and challenge 15 min); type: functional; details: route oral; how it was run: as §1
Cavia porcellus [6] = test: Inhibition of Histamine-induced bronchospasm was measured by measuring % prolongation of collapse time of guinea pig at different intervals of time at a peroral dose of 20 mg/kg (time between dose and challenge 30 min); type: functional; details: route oral; how it was run: as §1
Cavia porcellus [7] = test: Inhibition of Histamine-induced bronchospasm was measured by measuring % prolongation of collapse time of guinea pig at different intervals of time at a peroral dose of 5 mg/kg (time between dose and challenge 60 min); type: functional; details: route oral; how it was run: as §1
Cavia porcellus [8] = test: Inhibition of Histamine-induced bronchospasm was measured by measuring % prolongation of collapse time of guinea pig at different intervals of time at a peroral dose of 20 mg/kg (time between dose and challenge 90 min); type: functional; details: route oral; how it was run: as §1
Cavia porcellus [9] = test: Inhibition of Histamine-induced bronchospasm was measured by measuring % prolongation of collapse time of guinea pig at different intervals of time at a peroral dose of 10 mg/kg (time between dose and challenge 60 min); type: functional; details: route oral; how it was run: as §1
Cavia porcellus [10] = test: Inhibition of Histamine-induced bronchospasm was measured by measuring % prolongation of collapse time of guinea pig at different intervals of time at a peroral dose of 20 mg/kg (time between dose and challenge 120 min); type: functional; details: route oral; how it was run: as §1
Cavia porcellus [11] = test: Inhibition of Histamine-induced bronchospasm was measured by measuring % prolongation of collapse time of guinea pig at different intervals of time at a peroral dose of 10 mg/kg (time between dose and challenge 15 min); type: functional; details: route oral; how it was run: as §1

Row | SMILES | IC50 (Cavia porcellus [1]; Cavia porcellus, Trachea) [µM] | Intinsic activity (Cavia porcellus [2]) | other results
1 | COc1ccc(NC(=S)C2=C(O)C(C)(C)Oc3ccc(C#N)cc32)cc1 | 6.4 | 0.6 | –
2 | CC1(C)Oc2ccc(C#N)cc2C(N2CCCC2=O)C1O (stereo not given) [CROMAKALIM] | – | 0.89 | Prolongation (Cavia porcellus [4]): 174%
3 | CO/C(=N\c1ccccc1)C1=C(O)C(C)(C)Oc2ccc(C#N)cc21 | – | 0.82 | Prolongation (Cavia porcellus [7]): 1%
4 | CC1(C)Oc2ccc(C#N)cc2C(/C(S)=N/c2ccccc2)C1O (cis isomer) | – | 0.14 | IC50 (Cavia porcellus [1]): > 20 µM
5 | C/N=C(\S)C1=C(O)C(C)(C)Oc2ccc(C#N)cc21 | – | 0.69 | –
6 | CC1(C)Oc2ccc(C#N)cc2C(/C(S)=N/c2ccc(F)cc2)=C1O | – | 0.88 | –
7 | CSC(SC)=C1C(=O)C(C)(C)Oc2ccc(C#N)cc21 | > 20 | – | –
8 | CC1(C)Oc2ccc(C#N)cc2C(/C(S)=N/c2ccccc2)C1O (trans isomer) | – | 0.82 | IC50 (Cavia porcellus [1]): 3.4 µM
9 | CC(C)(C)/N=C(\S)C1c2cc(C#N)ccc2OC(C)(C)C1O (stereo in doubt; 11b) | – | 0.79 | IC50 (Cavia porcellus [1]): 11.1 µM
10 | C/N=C(/S)C1=CC(C)(C)Oc2ccc(C#N)cc21 | – | 0.88 | Prolongation (Cavia porcellus [8]): 175%; Prolongation (Cavia porcellus [3]): 230%; Prolongation (Cavia porcellus [7]): 12%; Prolongation (Cavia porcellus [6]): 244%; Prolongation (Cavia porcellus [9]): 9%; Prolongation (Cavia porcellus [10]): 187%
11 | C/N=C(\S)C1c2cc(C#N)ccc2OC(C)(C)C1O (trans isomer) | – | 0.93 | IC50 (Cavia porcellus [1]): 5.6 µM
12 | CC1(C)Oc2ccc(C#N)cc2C(F)(C(=O)Nc2ccccc2)C1=O (stereo not given) | – | 0.95 | Prolongation (Cavia porcellus [9]): 10%
13 | CC1(C)Oc2ccc(C#N)cc2C(C(=O)Nc2ccccc2)=C1O | – | 0.98 | Prolongation (Cavia porcellus [11]): -6%; Prolongation (Cavia porcellus [9]): -14%
14 | CC(C)(C)/N=C(\S)C1c2cc(C#N)ccc2OC(C)(C)C1O (stereo in doubt; 11a) | > 20 | 0.3 | –
15 | C/N=C(\S)C1c2cc(C#N)ccc2OC(C)(C)C1O (cis isomer) | 5.92 | 0.84 | –
16 | CC(C)(C)/N=C(\S)C1=C(O)C(C)(C)Oc2ccc(C#N)cc21 | 4.35 | 0.93 | –

Second part, led by results:

Row | IC50 (Cavia porcellus [1]; Cavia porcellus, Trachea) [µM] | SMILES | Intinsic activity (Cavia porcellus [2]) | other results
17 | 1.14 | CC1(C)C=C(C(=O)Nc2ccccc2)c2cc(C#N)ccc2O1 | 0.86 | Prolongation (Cavia porcellus [3]): 34%
18 | 0.25 | CC1(C)Oc2ccc(C#N)cc2C(/C(S)=N/c2ccccc2)=C1O | 0.99 | Prolongation (Cavia porcellus [5]): 63%; Prolongation (Cavia porcellus [3]): 10%; Prolongation (Cavia porcellus [6]): 14%
19 | > 20 | CC(C)(C)/N=C(\S)C1=CC(C)(C)Oc2ccc(C#N)cc21 | 0 | –
20 | > 20 | CC1(C)Oc2ccc(C#N)cc2C(C)(C(=O)Nc2ccccc2)C1=O (stereo not given) | – | –
21 | > 20 | COC1=C(C(=O)Nc2ccccc2)c2cc(C#N)ccc2OC1(C)C | – | –
22 | 1.35 | CC(=O)OC1=C(C(=O)N(C(C)=O)c2ccccc2)c2cc(C#N)ccc2OC1(C)C | 0.95 | Prolongation (Cavia porcellus [3]): 5%
23 | 1.2 | COc1ccc(NC(=O)C2=C(O)C(C)(C)Oc3ccc(C#N)cc32)cc1 | 0.94 | –
24 | 1.36 | CC1(C)Oc2ccc(C#N)cc2C(c2nc3ccccc3s2)=C1O | 0.96 | Prolongation (Cavia porcellus [3]): -1%
